Data: PubChem BioAssay AID624014 (Broad Institute, 2012)
“And” between values parts separate entries of the source, which are not always exact repeats. Identical values can stand only once.

Test system: Candida glabrata growth in glycerol medium, OD600, 48 h
Assay: C. glabrata respiratory growth inhibitors tested alone – glycerol medium, OD600, dry powder, set 4, dose response (AID 624014)
In short: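 Material: Candida glabrata yeast cells, whole-organism growth assay; Compound dosing: pin-transferred compounds; Times: compound exposure 48 h at 30 °C, static, humidified; Technique: absorbance at 600 nm (OD600) as growth measure; Control set: amphotericin B at 10 µM as positive control.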

Structure (SMILES) | AC50
CCOC(=O)N1C(=O)C2(CCCCC2)N(c2ccc(F)cc2)C1=S | 6.16 nM
CCOC(=O)N1C(=O)C2(CCCCC2)N(c2cccc(C)c2)C1=S | 23.9 nM
CCOC(=O)N1C(=O)C2(CCCCC2)N(c2ccccc2)C1=S | 19.4 nM
CCOC(=O)N1C(=O)C2(CCCCC2)N(c2ccc(Cl)cc2)C1=S | 13.8 nM
CCOC(=O)N1C(=O)C2(CCCCC2)N(c2ccc(C)cc2)C1=S | 31.8 nM and 22.4 nM
CCOC(=O)N1C(=O)C2(CCCCC2)N(c2ccc(C#N)cc2)C1=S | 27.8 nM
C/C=C/[C@@H]1[C@H]2C[C@@H](C)CC[C@@H]2C(C)=C[C@H]1C(=O)c1c(O)c(-c2ccc(O)cc2)c[nH]c1=O | 2450 nM
CC1/C=C/C=C\C=C\C=C\C=C\C=C\C=C\C(O[C@H]2OC(C)C(O)C(N)C2O)CC2OC(O)(CC(O)CC(O)C(O)CCC(O)CC(O)CC(=O)OC(C)C(C)C1O)CC(O)C2C(=O)O (stereo partly drawn) | 602 nM
